# Assay results from different studies.
# Lines come from different studies, so protocols differ.
# PIK3CG: Phosphatidylinositol 4,5-bisphosphate 3-kinase catalytic subunit gamma isoform (PIK3CG, Homo sapiens, UniProt P48736)
# ADRA2B: Alpha-2B adrenergic receptor (ADRA2B, Homo sapiens, UniProt P18089)
target,effect on,mode,technique,measurement,value,Compound
"Sigma intracellular receptor 2 (TMEM97, Homo sapiens, UniProt Q5BJF2)",cell-free assay,,radioligand,Ki,1900 nM,Cn1ccc(-c2ccc(-c3cc(C(=O)O)cc4cc(-c5ccc(C(F)(F)F)cc5)ccc34)cc2)n1
PIK3CG,enzyme activity,inhibitor,radiometric,IC50,> 10000 nM,COc1ccc(-c2cc(=O)c3cccc(Nc4ncc5cc(C(=O)N(C)C)n(C6CCCC6)c5n4)c3o2)cc1
ADRA2B,ligand displacement,,radioligand,Ki,125 nM,Cc1cc(Oc2ncccc2CN2CCN(c3ccc(Br)cc3)CC2)ccc1-c1c(C)c(=O)[nH]c(=O)n1C
PIK3CG,enzyme activity,inhibitor,ADP detection,IC50,12.6 nM,CC(C)c1cccc(C(C)C)c1N=C1C(=O)Nc2ccccc21
ADRA2B,ligand displacement,,radioligand,Ki,172 nM,Cc1cc(Oc2ncccc2CN2CCN(C(c3ccccc3)c3ccccc3)CC2)ccc1-c1c(C)c(=O)[nH]c(=O)n1C
PIK3CG,enzyme activity,inhibitor,ADP detection,IC50,4.06 nM,CC(C)c1cccc(C(C)C)c1N=C1C(=O)N(Cc2ccc(Br)cc2)c2ccccc21
ADRA2B,ligand displacement,,radioligand,Ki,987 nM,CCN1/C(=C/C(C)=O)Sc2ccc(F)cc21
PIK3CG,enzyme activity,inhibitor,ADP detection,IC50,18.6 nM,Cc1ccc(CN2C(=O)C(=Nc3c(C(C)C)cccc3C(C)C)c3ccccc32)cc1
"FBXW7 (Homo sapiens, UniProt Q969H0)",binding,,SPR,Kd,> 87 µM,COc1cc(-c2noc(C3CNc4cnn(C)c4C3)n2)cc(Cl)c1OC (stereo not shown)
ADRA2B,ligand displacement,,radioligand,Ki,49.6 nM,Cc1cc(Oc2ncccc2CN2CCN(c3ccccc3Br)CC2)ccc1-c1c(C)c(=O)[nH]c(=O)n1C
"Neuropeptide Y receptor type 2 (NPY2R, Homo sapiens, UniProt P49146)",reporter gene,agonist,luciferase,EC50,0.4 nM,CC(C)C[C@H](NC(=O)[C@H](CC(C)C)NC(=O)[C@H](Cc1c[nH]c2ccccc12)NC(=O)[C@H](CCC(N)=O)NC(=O)[C@@H](NC(=O)[C@H](Cc1ccccc1)NC(=O)[C@H](CC(=O)O)NC(=O)[C@H](CCC(N)=O)NC(=O)[C@H](C)NC(=O)[C@H](C)NC(=O)[C@H](CCCNC(=N)N)NC(=O)[C@H](CCC(=O)O)NC(=O)[C@H](CC(=O)O)NC(=O)[C@H](CC(C)C)NC(=O)[C@H](Cc1ccc(O)cc1)NC(=O)[C@H](CCCCN)NC(=O)[C@H](CO)NC(=O)[C@H](Cc1ccc(O)cc1)NC(=O)[C@H](CC(=O)O)NC(=O)[C@H](CO)NC(=O)[C@@H](NC(=O)[C@H](Cc1ccccc1)NC(=O)[C@@H](NC(=O)CNC(=O)[C@H](CCC(N)=O)NC(=O)C(C)(C)NC(=O)[C@@H](N)Cc1c[nH]cn1)[C@@H](C)O)[C@@H](C)O)C(C)C)C(=O)N[C@@H](CC(=O)O)C(=O)NCC(=O)NCC(=O)N1CCC[C@H]1C(=O)N[C@@H](CO)C(=O)N[C@@H](CC(C)C)C(=O)N[C@@H](CCCNC(=N)N)C(=O)N[C@@H](Cc1c[nH]cn1)C(=O)N[C@@H](Cc1ccc(O)cc1)C(=O)N[C@@H](CC(C)C)C(=O)N[C@@H](CC(N)=O)C(=O)N[C@@H](CC(C)C)C(=O)N[C@H](C(=O)N[C@H](C(=O)N[C@@H](CCCNC(=N)N)C(=O)N[C@@H](CCC(N)=O)C(=O)N[C@@H](CCCNC(=N)N)C(=O)N[C@@H](Cc1ccc(O)cc1)C(N)=O)[C@@H](C)O)C(C)C
ADRA2B,ligand displacement,,radioligand,Ki,113 nM,Cc1cc(Oc2ncccc2CN2CCN(c3cccc(Cl)c3Cl)CC2)ccc1-c1c(C)c(=O)[nH]c(=O)n1C
PIK3CG,enzyme activity,inhibitor,ADP detection,IC50,0.45 nM,Cc1cccc(N=C2C(=O)N(Cc3ccccc3)c3ccccc32)c1
